Experimental data from article PMC3207261 (European journal of nuclear medicine and molecular imaging, 2010).
Values joined by “and” are separate entries in the source; they are usually repeats but may differ in a detail not shown here. Equal entries are not always repeated. “Also recorded” adds a separate entry of the source. Where two headings read alike, the source gives them in different places. Marks after values point to notes of the source that are not given here.

Assays:
[1] = cited from earlier work
[2] = Whole-body PET biodistribution after intravenous injection of ^18F-SP203; format: in vivo, humans
Summary of the method: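 Seven healthy volunteers (3 female, 4 male) received 141±41 MBq i.v. 2-D dynamic whole-body PET covered seven 15-cm bed positions (head to upper thigh) in 16 frames (15 s–4 min), 300 min total, including three 30-min rest periods. OSEM reconstruction with attenuation and scatter correction. Regions were drawn per coronal slice (high-uptake organs) or on summed slices (low-uptake). Uptake was expressed as % injected activity, mean±SD.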

[3] = Residence times of source organs from whole-body imaging; format: in vivo, humans; conditions: mean±SD
Summary of the method: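 Residence time = area under each organ's time–activity curve (fraction of injected activity). Decay correction was removed and recovery correction applied (first-frame body activity vs dose-calibrator value). Area was trapezoidal to end of imaging, then physical decay only to infinity. Right-lung activity was scaled by the lung mass ratio 1:1.87. Organs spanning beds used the timing of their main bed position.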

[4] = Radiation absorbed doses by Medical Internal Radiation Dose scheme; format: in vivo, humans
Summary of the method: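 Mean residence times of seven subjects were entered for a 70-kg adult male model. Red marrow residence came from the lumbar vertebrae, with all vertebral activity assigned to marrow, × 100/11.7. […] Bladder used the dynamic model with a 2.4-h voiding interval. Maximal injectable activity was derived from dose per MBq against the annual dose limits.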

[5] = format: in vivo, humans
[6] = tested on: glutathione S-transferase; conditions: both in vitro and in vivo, via glutathione S-transferase, ref [16]; cited from earlier work
[7] = tested on: mGluR5; conditions: late time points; ref [3]; cited from earlier work
[8] = Radiation dose of other ^18F-labeled radioligands; format: in vivo; conditions: approximate effective dose calculated from the reported doses of individual organs
[9] = ref Communication from R.M. Kessler

## FC(F)(F)c1nnnn1-c1ccc(OC[18F])c(CN[C@H]2CCCN[C@H]2c2ccccc2)c1 [^18F-SPARQ]
[1]; ref [7]
  Dose to red marrow: 15.8 μSv/MBq
  Effective dose: 29.3 μSv/MBq

## N[C@@H](Cc1cc(O)c(O)cc1[18F])C(=O)O [^18F-FDOPA]
[1]; ref [24]
  Dose to red marrow: 10.5 μSv/MBq
  Effective dose: 19.9 μSv/MBq

## CNc1ccc(-c2nc3ccc(O)cc3s2)cc1[18F] [^18F-GE067]
[1]; ref [22]
  Dose to red marrow: 15.3 μSv/MBq
  Effective dose: 33.8 μSv/MBq

## N#Cc1cc(F)cc(C#Cc2csc(C[18F])n2)c1 [^18F-SP203, 3-fluoro-5-(2-(2-^18F-(fluoromethyl)-thiazol-4-yl)ethynyl)benzonitrile]
[2]; after injection
  Time of peak uptake in brain, kidneys, lungs, heart and spleen: ≤ 8 min
[2]; bone structures with vs without red marrow
  Distribution of radioactivity in the skeleton: most of the radioactivity was in bone structures that contain red marrow and not in those without red marrow; also recorded: the majority of activity in the human skeleton was in the red marrow rather than in bone itself; also recorded: most of the radioactivity was in bone structures that contain red marrow and not in bones without red marrow
[2]; brain, seven healthy humans, i.v.
  Peak uptake in brain: 11 % of injected activity
[2]; gallbladder
  Radioactivity accumulated in gallbladder (asymptote / maximum): 0.9 % of injected activity
  Time to reach asymptote / maximum in gallbladder: ≤ 100 min
[2]; heart
  Peak uptake in heart: 3.4 % of injected activity
[2]; judged from distribution of radioactivity in bone structures with various proportions of bone and red marrow
  Defluorination in humans: undergoes little defluorination
[2]; liver, seven healthy humans, i.v.
  Peak uptake in liver: 12.8±3.4 % of injected activity
[2]; lungs
  Peak uptake in lungs: 4.7 % of injected activity and 4.7±1.5 % of injected activity
[2]; red marrow
  Radioactivity accumulated in red marrow (asymptote): 14 % of injected activity
  Time to reach asymptote in red marrow: ≤ 100 min
[3]; brain, seven subjects
  Residence time, brain: 0.192 h and 0.192 ± 0.048 h
[3]; gallbladder, seven subjects
  Residence time, gallbladder: 0.018 h and 0.018 ± 0.009 h
[3]; heart, seven subjects
  Residence time, heart: 0.024 h and 0.024 ± 0.008 h
[3]; kidney, seven subjects
  Residence time, kidney: 0.037 ± 0.004 h
[3]; liver, seven subjects
  Residence time, liver: 0.091 h and 0.091 ± 0.015 h
[3]; lungs, seven subjects
  Residence time, lungs: 0.065 h and 0.065 ± 0.017 h
[3]; red marrow (from lumbar vertebrae x 100/11.7)
  Residence time, red marrow: 0.307 h and 0.307 ± 0.063 h
[3]; remainder of body
  Residence time, remainder of body: 1.585 ± 0.147 h
[3]; spleen, seven subjects
  Residence time, spleen: 0.014 h and 0.014 ± 0.004 h
[4]; Europe, effective dose limit 10 mSv per year
  Maximal injectable activity per year: no more than 562 MBq
[4]
  Radiation dose, brain: 127.0 mrem/mCi
[4]; standard reference man
  Radiation dose, brain: 34.5 μSv/MBq
[5]; 141±41 MBq (1.9±1.0 nmol SP203) i.v., subject reports, ECG, blood pressure, pulse rate, respiration rate
  Pharmacological effects during the 5-h scan: no pharmacological effects
[5]; acquired 7 to 24 h after radioligand injection
  Effects in blood and urine tests: no effects were noted
[6]
  Defluorination in rat brain: defluorinated
[7]
  Radioactivity in the skull in human brain imaging: moderate uptake of radioactivity in the skull; also recorded: moderate amount of radioactivity accumulation in the skull

## C[C@]12CCC(=O)C[C@@H]1CC[C@@H]1[C@@H]2CC[C@]2(C)[C@@H](O)[C@@H]([18F])C[C@@H]12 [^18F-Fluorodihydrotestosterone]
[8]; ref [20]
  Effective dose: ~12.5^a μSv/MBq
[1]; ref [20]
  Dose to red marrow: 18.7 μSv/MBq

## C=CCN1CCC[C@H]1CNC(=O)c1cc(CCC[18F])cc(OC)c1OC [^18F-Fallypride]
[1]; [9]
  Dose to red marrow: 19.5 μSv/MBq
  Effective dose: 21.1 μSv/MBq

## COC(=O)[C@H]1[C@@H](c2ccc(Cl)cc2)C[C@@H]2CC[C@H]1N2CC[18F] [^18F-FECNT]
[1]; ref [21]
  Dose to red marrow: 16.1 μSv/MBq
  Effective dose: 15.8 μSv/MBq

## Fc1ncccc1OC[C@@H]1CCN1 [^18F-Fluoro-A-85380]
[1]; ref [23]
  Dose to red marrow: 14.1 μSv/MBq
  Effective dose: 23.7 μSv/MBq

## COC(=O)[C@H]1[C@@H](c2ccc(I)cc2)C[C@@H]2CC[C@H]1N2CCC[18F] [^18F-FPCIT]
[8]; ref [25]
  Effective dose: ~8.6^a μSv/MBq
[1]; ref [25]
  Dose to red marrow: 5.1 μSv/MBq

## Cc1cn([C@H]2C[C@H]([18F])[C@@H](CO)O2)c(=O)[nH]c1=O [^18F-Fluorothymidine]
[8]; ref [19]
  Effective dose: ~15.5^a μSv/MBq
[1]; ref [19]
  Dose to red marrow: 24.0 μSv/MBq
